ChEMBL document CHEMBL3616437, “Thiazole compounds with activity against Cryptococcus gattii and Cryptococcus neoformans in vitro” (Eur J Med Chem, 2015)
≈ marks a conversion by molar mass, not a printed value.

Assays:
[1] = tested on: Cryptococcus gattii species complex; assay: Antifungal activity against Cryptococcus gattii L24/01 after 48 to 72 hrs by broth microdilution method; assay type: functional, Cryptococcus bacillisporus
Summary of the method: (§1)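 CLSI M27-A3 broth microdilution in RPMI with L-glutamine, buffered to pH 7.0 with 0.165 M MOPS. Colonies grown twice on SDA, 48 h at 35°C. Inoculum set to 70% transmittance at 530 nm, then diluted to 1-5 x10^3 cells/mL. Test agents dissolved in DMSO, serially diluted, tested at 0.1 to 62.5 µM. Plates held at 35°C for 48-72 h. MIC is the lowest concentration giving an optically clear well, read visually against drug-free growth controls.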

Cryptococcus neoformans [2] = assay: Antifungal activity against Cryptococcus neoformans VM-MCMMPI after 48 to 72 hrs by broth microdilution method; assay type: functional
Summary of the method: (§2)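 CLSI M27-A3 broth microdilution. Isolates subcultured twice on SDA, 48 h at 35°C. Saline suspension adjusted to 70% transmittance at 530 nm, then diluted to 1-5 x10^3 cells/mL in RPMI with L-glutamine, 0.165 M MOPS, pH 7.0. Compounds in DMSO, tested at […]. 35°C for 48-72 h. MIC read visually as the lowest concentration giving an optically clear well.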

[3] = tested on: Cryptococcus gattii species complex; assay: Antifungal activity against Cryptococcus gattii 547/OTTI-97-PI-10 after 48 to 72 hrs by broth microdilution method; assay type: functional, Cryptococcus bacillisporus; summary of the method: as §1
Cryptococcus neoformans [4] = assay: Antifungal activity against Cryptococcus neoformans 28JF after 48 to 72 hrs by broth microdilution method; assay type: functional; summary of the method: as §2
Cryptococcus neoformans [5] = assay: Antifungal activity against Cryptococcus neoformans WP after 48 to 72 hrs by broth microdilution method; assay type: functional; summary of the method: as §2
Cryptococcus neoformans [6] = assay: Antifungal activity against Cryptococcus neoformans ATCC 28957 after 48 to 72 hrs by broth microdilution method; assay type: functional; summary of the method: as §2
Cryptococcus neoformans [7] = assay: Antifungal activity against Cryptococcus neoformans 5396 after 48 to 72 hrs by broth microdilution method; assay type: functional; summary of the method: as §2
Cryptococcus neoformans [8] = assay: Antifungal activity against Cryptococcus neoformans CN31 after 48 to 72 hrs by broth microdilution method; assay type: functional; summary of the method: as §2
[9] = tested on: Cryptococcus gattii species complex; assay: Antifungal activity against Cryptococcus gattii ICB181 after 48 to 72 hrs by broth microdilution method; assay type: functional, Cryptococcus bacillisporus; summary of the method: as §1
Cryptococcus neoformans [10] = assay: Antifungal activity against Cryptococcus neoformans F10 after 48 to 72 hrs by broth microdilution method; assay type: functional; summary of the method: as §2
Cryptococcus neoformans [11] = assay: Antifungal activity against Cryptococcus neoformans 27JF after 48 to 72 hrs by broth microdilution method; assay type: functional; summary of the method: as §2
Vero = assay: Cytotoxicity against African green monkey Vero cells assessed as cell viability measured after 48 hrs by MTT assay; assay type: cell-based; settings: Chlorocebus sabaeus
Summary of the method: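 VERO cells in D-MEM with 5% FBS, used up to 20 passages. Seeded 1 x 10^4 cells/well, pre-incubated 24 h at 37°C. Exposed 48 h at 37°C, 5% CO2, to eight nonserial dilutions from 100 to 0.0128 µM, with 0.5% DMSO control. MTT reduction read-out, corrected for background and blank. IC50 reported as median with 95% CI. Triplicate, two independent experiments.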

Cryptococcus neoformans [12] = assay: Antifungal activity against Cryptococcus neoformans LMM820 after 48 to 72 hrs by broth microdilution method; assay type: functional; summary of the method: as §2
Cryptococcus neoformans [13] = assay: Antifungal activity against Cryptococcus neoformans ATCC 62066 after 48 to 72 hrs by broth microdilution method; assay type: functional
[14] = tested on: Cryptococcus gattii species complex; assay: Antifungal activity against Cryptococcus gattii 196L/03 after 48 to 72 hrs by broth microdilution method; assay type: functional, Cryptococcus bacillisporus; summary of the method: as §1
[15] = Selectivity index, ratio of IC50 for C57BL/6 mouse peritoneal macrophages to MIC for Cryptococcus neoformans ATCC 24067
Summary of the method: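 SI = IC50/MIC. Thioglycollate-elicited peritoneal macrophages from C57BL/6 mice are seeded at 1 x 10^5/well. They are exposed for 48 h at 37°C to eight concentrations from 100 to 0.0128 µM. Viability read by MTT versus 0.5% DMSO control, triplicate in two experiments.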

[16] = tested on: Cryptococcus gattii species complex; assay: Antifungal activity against Cryptococcus gattii L28/02 after 48 to 72 hrs by broth microdilution method; assay type: functional, Cryptococcus bacillisporus; summary of the method: as §1
[17] = tested on: Cryptococcus gattii species complex; assay: Antifungal activity against Cryptococcus gattii LMM818 after 48 to 72 hrs by broth microdilution method; assay type: functional, Cryptococcus bacillisporus; summary of the method: as §1
[18] = tested on: Cryptococcus gattii species complex; assay: Antifungal activity against Cryptococcus gattii 23/10993 after 48 to 72 hrs by broth microdilution method; assay type: functional, Cryptococcus bacillisporus; summary of the method: as §1
[19] = tested on: Cryptococcus gattii species complex; assay: Antifungal activity against Cryptococcus gattii 1913ER after 48 to 72 hrs by broth microdilution method; assay type: functional, Cryptococcus bacillisporus; summary of the method: as §1
[20] = tested on: Cryptococcus gattii species complex; assay: Antifungal activity against Cryptococcus gattii L27/01 after 48 to 72 hrs by broth microdilution method; assay type: functional, Cryptococcus bacillisporus; summary of the method: as §1
Cryptococcus neoformans [21] = assay: Antifungal activity against Cryptococcus neoformans 96806 after 48 to 72 hrs by broth microdilution method; assay type: functional; summary of the method: as §2
[22] = tested on: Cryptococcus gattii species complex; assay: Antifungal activity against Cryptococcus gattii 135L/03 after 48 to 72 hrs by broth microdilution method; assay type: functional, Cryptococcus bacillisporus; summary of the method: as §1
Cryptococcus neoformans [23] = assay: Antifungal activity against Cryptococcus neoformans ATCC 24067 after 48 to 72 hrs by broth microdilution method; assay type: functional; summary of the method: as §2
[24] = Cytotoxicity against C57BL/6 mouse peritoneal macrophages assessed as cell viability measured after 48 hrs by MTT assay; assay type: cell-based; settings: C57BL/6, Peritoneal macrophage cell
Summary of the method: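 Thioglycollate-elicited peritoneal macrophages from male C57BL/6 mice, 6–8 weeks old, in RPMI with 10% FBS. Seeded 1 x 10^5 cells/well, pre-incubated 24 h at 37°C. Exposed 48 h at 37°C, 5% CO2, to eight nonserial dilutions from 100 to 0.0128 µM, with 0.5% DMSO control. MTT read-out, % inhibition versus DMSO control. IC50 reported as median with 95% CI. Triplicate, two independent experiments.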

[25] = Selectivity index, ratio of IC50 for African green monkey Vero cells to MIC for Cryptococcus neoformans ATCC 24067; assay type: toxicity, cell-based
[26] = tested on: Cryptococcus bacillisporus; assay: Antifungal activity against Cryptococcus gattii ATCC 32608 after 48 to 72 hrs by broth microdilution method; assay type: functional; summary of the method: as §1

Compound: OC(Cn1cncn1)(Cn1cncn1)c1ccc(F)cc1F [FLUCONAZOLE]
- MFC [1]: > 62.5 µM
- MIC [1]: 13 µM (≈ 3.98 µg/mL)
- MFC (Cryptococcus neoformans [2]): 15.6 µM (≈ 4.78 µg/mL)
- MIC (Cryptococcus neoformans [2]): 11.7 µM (≈ 3.58 µg/mL)
- MFC [3]: > 62.5 µM
- MIC [3]: 13 µM (≈ 3.98 µg/mL)
- MFC (Cryptococcus neoformans [4]): > 62.6 µM
- MIC (Cryptococcus neoformans [4]): 7.8 µM (≈ 2.39 µg/mL)
- MFC (Cryptococcus neoformans [5]): > 62.5 µM
- MIC (Cryptococcus neoformans [5]): 15.6 µM (≈ 4.78 µg/mL)
- MFC (Cryptococcus neoformans [6]): 62.5 µM (≈ 19.1 µg/mL)
- MIC (Cryptococcus neoformans [6]): 3.2 µM (≈ 0.98 µg/mL)
- MFC (Cryptococcus neoformans [7]): 62.5 µM (≈ 19.1 µg/mL)
- MIC (Cryptococcus neoformans [7]): 23.4 µM (≈ 7.17 µg/mL)
- MFC (Cryptococcus neoformans [8]): 31.2 µM (≈ 9.57 µg/mL)
- MIC (Cryptococcus neoformans [8]): 6.5 µM (≈ 1.99 µg/mL)
- MFC [9]: 62.5 µM (≈ 19.1 µg/mL)
- MIC [9]: 10.4 µM (≈ 3.19 µg/mL)
- MFC (Cryptococcus neoformans [10]): > 62.5 µM
- MIC (Cryptococcus neoformans [10]): 10.4 µM (≈ 3.19 µg/mL)
- MFC (Cryptococcus neoformans [11]): > 62.5 µM
- MIC (Cryptococcus neoformans [11]): 10.4 µM (≈ 3.19 µg/mL)
- IC50 (Vero): > 100 µM
- MFC (Cryptococcus neoformans [12]): 62.5 µM (≈ 19.1 µg/mL)
- MIC (Cryptococcus neoformans [12]): 13 µM (≈ 3.98 µg/mL)
- MFC (Cryptococcus neoformans [13]): > 62.5 µM
- MIC (Cryptococcus neoformans [13]): 13 µM (≈ 3.98 µg/mL)
- MFC [14]: > 62.5 µM
- MIC [14]: 26 µM (≈ 7.96 µg/mL)
- Ratio [15]: 15.74
- MFC [16]: > 62.5 µM
- MIC [16]: 26 µM (≈ 7.96 µg/mL)
- MFC [17]: > 62.5 µM
- MIC [17]: 20.8 µM (≈ 6.37 µg/mL)
- MFC [18]: > 62.5 µM
- MIC [18]: 13 µM (≈ 3.98 µg/mL)
- MFC [19]: > 62.5 µM
- MIC [19]: 13 µM (≈ 3.98 µg/mL)
- MFC [20]: > 62.5 µM
- MIC [20]: 41.7 µM (≈ 12.8 µg/mL)
- MFC (Cryptococcus neoformans [21]): > 62.5 µM
- MIC (Cryptococcus neoformans [21]): 31.2 µM (≈ 9.56 µg/mL)
- MFC [22]: 31.3 µM (≈ 9.59 µg/mL)
- MIC [22]: 7.8 µM (≈ 2.39 µg/mL)
- MIC (Cryptococcus neoformans [23]): 7.8 µM (≈ 2.39 µg/mL)
- IC50 [24]: > 100 µM
- selectivity ratio [25]: 15.7
- MFC [26]: 62.5 µM (≈ 19.1 µg/mL)
- MIC [26]: 13 µM (≈ 3.98 µg/mL)

Compound: C[C@@H]1[C@H](O)[C@@H](C)/C=C/C=C/C=C/C=C/C=C/C=C/C=C/[C@H](O[C@@H]2O[C@H](C)[C@@H](O)[C@H](N)[C@@H]2O)C[C@@H]2O[C@](O)(C[C@@H](O)C[C@@H](O)[C@H](O)CC[C@@H](O)C[C@@H](O)CC(=O)O[C@H]1C)C[C@H](O)[C@H]2C(=O)O [AMPHOTERICIN B]
- MFC [1]: 0.1 µM (≈ 0.0924 µg/mL)
- MIC [1]: 0.04 µM (≈ 0.037 µg/mL)
- MFC (Cryptococcus neoformans [2]): 0.22 µM (≈ 0.203 µg/mL)
- MIC (Cryptococcus neoformans [2]): 0.07 µM (≈ 0.0647 µg/mL)
- MFC [3]: 0.1 µM (≈ 0.0924 µg/mL)
- MIC [3]: 0.04 µM (≈ 0.037 µg/mL)
- MFC (Cryptococcus neoformans [4]): 0.22 µM (≈ 0.203 µg/mL)
- MIC (Cryptococcus neoformans [4]): 0.11 µM (≈ 0.102 µg/mL)
- MFC (Cryptococcus neoformans [5]): 0.22 µM (≈ 0.203 µg/mL)
- MIC (Cryptococcus neoformans [5]): 0.09 µM (≈ 0.0832 µg/mL)
- MFC (Cryptococcus neoformans [6]): 0.22 µM (≈ 0.203 µg/mL)
- MIC (Cryptococcus neoformans [6]): 0.04 µM (≈ 0.037 µg/mL)
- MFC (Cryptococcus neoformans [7]): 0.11 µM (≈ 0.102 µg/mL)
- MIC (Cryptococcus neoformans [7]): 0.06 µM (≈ 0.0554 µg/mL)
- MFC (Cryptococcus neoformans [8]): 0.45 µM (≈ 0.416 µg/mL)
- MIC (Cryptococcus neoformans [8]): 0.08 µM (≈ 0.0739 µg/mL)
- MFC [9]: 0.9 µM (≈ 0.832 µg/mL)
- MIC [9]: 0.12 µM (≈ 0.111 µg/mL)
- MFC (Cryptococcus neoformans [10]): 0.11 µM (≈ 0.102 µg/mL)
- MIC (Cryptococcus neoformans [10]): 0.06 µM (≈ 0.0554 µg/mL)
- MFC (Cryptococcus neoformans [11]): 0.45 µM (≈ 0.416 µg/mL)
- MIC (Cryptococcus neoformans [11]): 0.07 µM (≈ 0.0647 µg/mL)
- IC50 (Vero): > 100 µM
- MFC (Cryptococcus neoformans [12]): 0.22 µM (≈ 0.203 µg/mL)
- MIC (Cryptococcus neoformans [12]): 0.06 µM (≈ 0.0554 µg/mL)
- MFC (Cryptococcus neoformans [13]): 0.22 µM (≈ 0.203 µg/mL)
- MIC (Cryptococcus neoformans [13]): 0.03 µM (≈ 0.0277 µg/mL)
- MFC [14]: 0.2 µM (≈ 0.185 µg/mL)
- MIC [14]: 0.04 µM (≈ 0.037 µg/mL)
- Ratio [15]: 109.81
- MFC [16]: 0.1 µM (≈ 0.0924 µg/mL)
- MIC [16]: 0.08 µM (≈ 0.0739 µg/mL)
- MFC [17]: 0.2 µM (≈ 0.185 µg/mL)
- MIC [17]: 0.14 µM (≈ 0.129 µg/mL)
- MFC [18]: 0.1 µM (≈ 0.0924 µg/mL)
- MIC [18]: 0.08 µM (≈ 0.0739 µg/mL)
- MFC [19]: 0.1 µM (≈ 0.0924 µg/mL)
- MIC [19]: 0.08 µM (≈ 0.0739 µg/mL)
- MFC [20]: 0.1 µM (≈ 0.0924 µg/mL)
- MIC [20]: 0.08 µM (≈ 0.0739 µg/mL)
- MFC (Cryptococcus neoformans [21]): 0.45 µM (≈ 0.416 µg/mL)
- MIC (Cryptococcus neoformans [21]): 0.09 µM (≈ 0.0832 µg/mL)
- MFC [22]: 0.5 µM (≈ 0.462 µg/mL)
- MIC [22]: 0.14 µM (≈ 0.129 µg/mL)
- MIC (Cryptococcus neoformans [23]): 0.09 µM (≈ 0.0832 µg/mL)
- IC50 [24]: 53.4 µM
- selectivity ratio [25]: 206
- MFC [26]: 0.9 µM (≈ 0.832 µg/mL)
- MIC [26]: 0.14 µM (≈ 0.129 µg/mL)
